# Results reported in ChEMBL document CHEMBL1681705, “Optimisation of ITK inhibitors through successive iterative design cycles” (Bioorg Med Chem Lett, 2011).
# Legend:
# [1] = biological target: T1, Interleukin-1 receptor-associated kinase 4 (Homo sapiens) (UniProt Q9NWZ3); assay: Inhibition of IRAK4 at 1 uM
# T1 sequence (whole entry): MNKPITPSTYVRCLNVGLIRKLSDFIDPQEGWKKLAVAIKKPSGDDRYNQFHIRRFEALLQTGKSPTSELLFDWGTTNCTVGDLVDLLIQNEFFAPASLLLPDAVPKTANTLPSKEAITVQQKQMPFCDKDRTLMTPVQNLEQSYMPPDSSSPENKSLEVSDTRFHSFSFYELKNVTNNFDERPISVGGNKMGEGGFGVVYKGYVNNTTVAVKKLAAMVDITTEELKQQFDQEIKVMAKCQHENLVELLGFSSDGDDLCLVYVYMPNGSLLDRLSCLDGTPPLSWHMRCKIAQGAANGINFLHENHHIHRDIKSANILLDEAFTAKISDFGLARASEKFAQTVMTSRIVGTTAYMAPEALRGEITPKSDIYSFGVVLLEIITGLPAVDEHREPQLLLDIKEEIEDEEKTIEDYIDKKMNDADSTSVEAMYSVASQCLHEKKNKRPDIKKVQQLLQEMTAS
# How it was run: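 Single-point profiling in a panel of 108 kinases. Each selected inhibitor was tested at two concentrations, 0.1 and 1.0 micromolar. Values are reported as inhibition at each concentration.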
# [2] = biological target: T2, Ephrin type-A receptor 1 (Homo sapiens) (UniProt P21709); assay: Inhibition of EphA1 at 1 uM; values are per cent of control
# T2 sequence (whole entry): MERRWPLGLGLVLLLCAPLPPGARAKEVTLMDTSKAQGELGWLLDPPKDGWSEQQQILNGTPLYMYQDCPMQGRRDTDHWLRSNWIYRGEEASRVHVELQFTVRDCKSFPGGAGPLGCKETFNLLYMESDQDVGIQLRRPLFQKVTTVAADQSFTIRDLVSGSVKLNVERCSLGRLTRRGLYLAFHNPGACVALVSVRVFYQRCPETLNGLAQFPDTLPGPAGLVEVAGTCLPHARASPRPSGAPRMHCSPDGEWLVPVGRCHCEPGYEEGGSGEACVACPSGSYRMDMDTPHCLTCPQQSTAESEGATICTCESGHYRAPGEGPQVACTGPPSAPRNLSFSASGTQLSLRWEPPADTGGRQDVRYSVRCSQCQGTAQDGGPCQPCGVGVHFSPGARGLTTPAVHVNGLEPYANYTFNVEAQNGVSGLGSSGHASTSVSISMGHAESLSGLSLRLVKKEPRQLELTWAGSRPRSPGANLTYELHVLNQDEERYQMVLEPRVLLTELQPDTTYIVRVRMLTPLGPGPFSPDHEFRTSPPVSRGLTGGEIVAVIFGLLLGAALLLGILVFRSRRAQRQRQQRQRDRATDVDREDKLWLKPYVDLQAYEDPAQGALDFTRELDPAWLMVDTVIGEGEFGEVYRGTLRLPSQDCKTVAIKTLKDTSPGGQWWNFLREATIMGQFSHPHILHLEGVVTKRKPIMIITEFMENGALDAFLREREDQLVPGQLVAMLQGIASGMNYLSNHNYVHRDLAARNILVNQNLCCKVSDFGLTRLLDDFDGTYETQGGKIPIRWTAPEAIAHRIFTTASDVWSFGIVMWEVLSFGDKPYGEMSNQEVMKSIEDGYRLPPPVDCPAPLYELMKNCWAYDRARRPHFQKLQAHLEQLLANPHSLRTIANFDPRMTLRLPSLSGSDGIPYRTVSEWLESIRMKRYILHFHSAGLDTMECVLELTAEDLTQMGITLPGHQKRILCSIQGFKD
# [3] = biological target: Protein-tyrosine kinase 2-beta (Homo sapiens) (UniProt Q14289); assay: Inhibition of Pyk2 at 0.1 uM; values are per cent of control
# Chain of Protein-tyrosine kinase 2-beta (Homo sapiens) (Q14289 whole entry, looked up): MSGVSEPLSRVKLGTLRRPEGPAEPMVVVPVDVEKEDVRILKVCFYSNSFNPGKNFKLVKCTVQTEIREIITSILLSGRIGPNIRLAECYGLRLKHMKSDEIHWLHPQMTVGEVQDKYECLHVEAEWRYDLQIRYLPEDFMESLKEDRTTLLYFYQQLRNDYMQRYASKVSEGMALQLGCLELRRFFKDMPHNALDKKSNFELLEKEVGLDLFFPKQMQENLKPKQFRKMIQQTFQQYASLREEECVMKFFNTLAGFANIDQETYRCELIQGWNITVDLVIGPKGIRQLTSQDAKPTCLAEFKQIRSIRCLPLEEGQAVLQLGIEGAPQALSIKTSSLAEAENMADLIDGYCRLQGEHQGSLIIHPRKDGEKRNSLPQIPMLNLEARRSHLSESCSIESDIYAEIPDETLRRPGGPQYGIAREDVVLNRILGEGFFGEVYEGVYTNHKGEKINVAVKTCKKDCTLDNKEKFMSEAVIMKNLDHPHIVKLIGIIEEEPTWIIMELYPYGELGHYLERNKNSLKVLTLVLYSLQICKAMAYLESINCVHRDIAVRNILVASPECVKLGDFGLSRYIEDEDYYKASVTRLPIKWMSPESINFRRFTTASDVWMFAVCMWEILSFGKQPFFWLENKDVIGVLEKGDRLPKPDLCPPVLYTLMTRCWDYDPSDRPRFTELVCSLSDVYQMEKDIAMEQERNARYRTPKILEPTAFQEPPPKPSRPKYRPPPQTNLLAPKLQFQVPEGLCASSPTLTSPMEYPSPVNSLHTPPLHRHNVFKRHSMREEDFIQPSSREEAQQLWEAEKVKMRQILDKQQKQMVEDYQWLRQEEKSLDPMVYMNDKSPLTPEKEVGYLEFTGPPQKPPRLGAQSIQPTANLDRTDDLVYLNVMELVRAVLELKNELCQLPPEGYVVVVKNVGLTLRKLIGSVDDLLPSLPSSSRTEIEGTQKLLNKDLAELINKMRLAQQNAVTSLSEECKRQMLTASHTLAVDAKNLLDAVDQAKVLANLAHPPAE
# [4] = biological target: T3, Inhibitor of nuclear factor kappa-B kinase subunit beta (Homo sapiens) (UniProt O14920); assay: Inhibition of IKK-beta at 0.1 uM; values are per cent of control
# T3 sequence (whole entry): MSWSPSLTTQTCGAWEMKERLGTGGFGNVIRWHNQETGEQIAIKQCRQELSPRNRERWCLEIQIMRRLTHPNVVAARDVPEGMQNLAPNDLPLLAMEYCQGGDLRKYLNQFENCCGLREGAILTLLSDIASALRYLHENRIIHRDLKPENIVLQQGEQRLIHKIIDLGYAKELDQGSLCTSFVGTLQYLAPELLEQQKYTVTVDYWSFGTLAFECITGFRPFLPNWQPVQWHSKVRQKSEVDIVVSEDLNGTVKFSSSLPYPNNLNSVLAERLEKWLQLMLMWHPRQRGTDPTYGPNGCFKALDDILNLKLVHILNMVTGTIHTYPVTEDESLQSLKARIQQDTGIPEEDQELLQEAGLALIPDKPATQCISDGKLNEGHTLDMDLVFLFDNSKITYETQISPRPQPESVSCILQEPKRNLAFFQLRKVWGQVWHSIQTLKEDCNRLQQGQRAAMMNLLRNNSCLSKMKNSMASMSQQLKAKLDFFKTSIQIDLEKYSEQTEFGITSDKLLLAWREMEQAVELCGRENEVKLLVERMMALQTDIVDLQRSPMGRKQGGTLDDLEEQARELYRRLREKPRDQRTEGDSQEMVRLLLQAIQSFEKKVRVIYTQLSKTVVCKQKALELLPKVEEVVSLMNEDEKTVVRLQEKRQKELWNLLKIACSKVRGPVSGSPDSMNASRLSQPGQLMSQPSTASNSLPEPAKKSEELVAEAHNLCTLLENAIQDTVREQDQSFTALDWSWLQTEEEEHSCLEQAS
# [5] = biological target: Cyclin-dependent kinase 7/ cyclin H (Homo sapiens) (UniProt P51946+P50613); assay: Inhibition of CDK7/cyclin H/MAT1 at 0.1 uM; values are per cent of control
inhibition [1] [%],residual activity [2] [%],residual activity [3] [%],residual activity [4] [%],residual activity [5] [%],Compound
0,5,71,99,42,Cc1ccc2cc(-c3n[nH]c4ccc(NC5CCNC5)cc34)[nH]c2c1 (stereo not given)
3,12,66,103,94,Cc1ccc2cc(-c3n[nH]c4ccc(NC5CCN(Cc6ccccc6)CC5)cc34)[nH]c2c1
